Screens from PubChem.
Compounds with a hit are over-represented: about 1.7% of the library has one in this group of screens.
T cell HTS – modulates CD8 T cell binding to vesicles; AID 2052; response (vesicle binding), % at 7 µM; 2C CD8+ T cell-vesicle binding, flow cytometry; active compounds read low; hit rate 0.068% among 330,000;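 active = response, share of CD8 T cells binding vesicles, and their 90th percentile fluorescence all below set limits, cut at about 80% in these data, passing the limit was not always enough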;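 also: values below 100% mean blocked vesicle binding to the CD8+ T cells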
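Incubation: binding step 1.5 h, 37 °C, antibody labelling 20 min, ice; system: murine 2C transgenic CD8+ T lymphocytes; technique: cytometric PE anti-B7-1 and Alexa647 anti-CD8 signals after 1% paraformaldehyde fixation; also added: QL9-charged Drosophila Ld/ICAM-1/B7-1 vesicles; control set: naked versus QL9-loaded vesicles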
Vif imaging – blocks HIV Vif function; HEK293T cells, Vif self-association by quenched fluorescence, imaging, 24 h; inhibition, % at 7.49 µM; hit rate 0.35% among 340,000; AID 602346; in the data active = inhibition above about 50%, passing the limit was not always enough; inconclusive = no clear call, values can overlap the other calls; inactive = below about 31%
DSG3 Ab inh – blocks pemphigus antibody binding to human desmoglein-3. P32926. hit rate 0.48% among 310,000. DSG3-coupled beads, scFv-anti-DSG3-GFP binding, flow cytometry; active compounds read low. binding (percent of control), % at 10 µM;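 active = binding more than 3 SD below its plate's average and above zero; inconclusive = below that plate limit but binding exactly zero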;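 also: hits lower antibody fragment binding to DSG3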
Target sequence (P32926 whole entry, looked up, the tested form may be a part): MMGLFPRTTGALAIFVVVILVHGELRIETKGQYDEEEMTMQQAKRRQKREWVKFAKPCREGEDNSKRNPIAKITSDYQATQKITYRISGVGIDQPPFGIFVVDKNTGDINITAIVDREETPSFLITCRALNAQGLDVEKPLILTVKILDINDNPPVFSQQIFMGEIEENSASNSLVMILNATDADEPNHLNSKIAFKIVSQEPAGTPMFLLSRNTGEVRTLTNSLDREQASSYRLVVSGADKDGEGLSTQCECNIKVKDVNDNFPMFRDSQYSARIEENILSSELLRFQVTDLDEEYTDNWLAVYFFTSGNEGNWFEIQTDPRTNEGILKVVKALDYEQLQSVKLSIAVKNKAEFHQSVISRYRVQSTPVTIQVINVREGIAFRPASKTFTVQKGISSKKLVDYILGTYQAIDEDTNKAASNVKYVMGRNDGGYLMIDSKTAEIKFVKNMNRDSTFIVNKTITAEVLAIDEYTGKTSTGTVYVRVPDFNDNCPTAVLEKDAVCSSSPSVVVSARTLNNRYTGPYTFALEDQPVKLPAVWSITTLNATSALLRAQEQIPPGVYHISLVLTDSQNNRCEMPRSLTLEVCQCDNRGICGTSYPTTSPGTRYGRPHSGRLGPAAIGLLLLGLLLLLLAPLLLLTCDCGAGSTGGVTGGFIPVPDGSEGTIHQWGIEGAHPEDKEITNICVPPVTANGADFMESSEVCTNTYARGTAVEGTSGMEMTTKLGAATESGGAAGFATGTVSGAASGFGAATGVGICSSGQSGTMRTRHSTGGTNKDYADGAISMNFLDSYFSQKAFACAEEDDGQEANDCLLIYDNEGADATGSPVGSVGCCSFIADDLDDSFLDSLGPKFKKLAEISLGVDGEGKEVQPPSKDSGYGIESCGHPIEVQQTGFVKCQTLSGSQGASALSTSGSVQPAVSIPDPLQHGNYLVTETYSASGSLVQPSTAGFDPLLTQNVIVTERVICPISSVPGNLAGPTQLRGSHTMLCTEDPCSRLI
Myeloid diff MLP – myeloid differentiation induction. calls only at 10 µM. hit rate 1% among 360,000. ER-HoxA9 myeloid progenitors, lysozyme-GFP differentiation, flow cytometry;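 active = normalized GFP-positive differentiation at or above the plate's own cutoff, the solvent-only control mean plus 3 SD; inconclusive = no clear call, values can overlap the other calls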;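 also: cells exposed to compound for four days before flow analysis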
Myeloid diff CP1 – compounds promoting myeloid differentiation; shares compounds with Myeloid diff MLP; ER-HoxA9 myeloid progenitors, GFP/Mac1 double-positive flow; hit rate 2% among 2,300; calls only;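 active = share of green or green-and-red cells above 9 and 9% in run 1 or 4 and 3% in run 2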
GFP autofluor – counter-screen for myeloid differentiation promoters: compound fluorescence; shares compounds with Myeloid diff MLP; ER-HoxA9 myeloid progenitors, no estrogen, GFP autofluorescence flow cytometry; vehicle wells 0%, positive control 100%; fluorescence response, % (no concentration beside the values); hit rate 7.4% among 2,300; AID 651707;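 active = over 5% cells positive for green fluorescent reporter, or over 2% positive for both it and APC stain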;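 also: range taken on the double positive population between DMSO and positive control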
An asterisk follows results filed as active; i = inactive; ? = inconclusive; nt = no result shown; + = active, no number.

SMILES | T cell HTS | Vif imaging | DSG3 Ab inh | Myeloid diff MLP | Myeloid diff CP1 | GFP autofluor
N#Cc1ccccc1OCC(=O)OCCCOC(=O)COc1ccccc1C#N | 303.3 | -6.3 | 100.4 | i | nt | nt
Cc1nc2ccc(C(=O)N(C)Cc3ccco3)cn2c1N(C)C(=O)CCc1ccccc1 | nt | 6.8 | nt | i | nt | nt
C=C(C(=O)c1ccccc1)C(c1ccccc1)C(C)C(=O)c1ccccc1 (configuration not stated) | 206.3 | 2.5 | 100.1 | i | nt | nt
COc1ccc(S(=O)(=O)N2CCC3CC2c2c(-c4ccc(C(F)(F)F)cc4)cccc23)cc1 (configuration not stated) | nt | 0.3 | nt | i | nt | nt
N#CCC(=O)Nc1ccc(C(=O)OC(C(=O)Nc2cc(C(F)(F)F)ccc2Cl)c2ccccc2)cc1 (configuration not stated) | 174.8 | -11.6 | 87.3 | + | i | 1.1
COc1ccc([C@H]2/C=C\CN(C(=O)c3ccccc3)[C@@H](C)C(=O)N2Cc2ccc(F)cc2)cc1 | 729.5 | -8.1 | 104.3 | i | nt | nt
Cc1cc(C)cc(NC(=O)C2CCCC2)c1 | 477.4 | -2.0 | 88.7 | + | i | 0.0
C[C@@H](c1ccccc1)N1C[C@H](COCc2ccccc2)Oc2cc(N3CC[C@H](N(C)C)C3)ccc2S1(=O)=O | nt | nt | nt | i | nt | nt
CC(C)(C)OC(=O)N[C@@H](Cc1ccccc1)C(=O)N1CCC(C(=O)O)CC1 | 507.2 | -1.0 | 109.1 | i | i | 0.0
Cc1nc2nc(-c3ccccc3)[nH]n2c(=O)c1C | 253.0 | nt | 105.0 | i | i | 0.5
CCN(CC)CC(O)CNc1ccnc2c(Cl)ccc(Cl)c12 (configuration not stated) | nt | -9.8 | 99.2 | i | nt | nt
CC1(C)C(=O)CC[C@@]2(C)[C@H]1CC[C@@]1(C)CC3=C(CC[C@@H]12)[C@@]1(C)CCC(=O)C(C)(C)[C@@H]1CC3 | 147.4 | nt | nt | nt | nt | nt
O=C(C(=O)N1CCCN(Cc2ccc(F)cc2)CC1)c1ccccc1 | nt | nt | nt | i | nt | nt
Cc1ccc(N(C(=O)Cn2nnc(-c3cccs3)n2)C(C(=O)NC2CCCC2)c2ccncc2)cc1 (configuration not stated) | 570.3 | 1.7 | 95.8 | i | i | 0.0
COc1ccc(/C=N/NC(=O)c2ccc(COc3cccc4cccnc34)cc2)cc1O | 184.2 | -0.6 | 93.5 | i | nt | nt
CCOC(=O)N1CCC(N2CCN(S(=O)(=O)c3ccc(OC)cc3)CC2)CC1 | 278.1 | 5.8 | 107.2 | i | i | 3.5*
O=c1oc2ccc(Cl)cc2nc1/C=C(\O)c1ccco1 | 411.4 | -6.0 | nt | + | i | 0.0
COc1ccc(-c2sc3ccc(N4CCOCC4)cc3c2-c2ccc(O)cc2)cc1 | 544.7 | nt | 104.5 | i | nt | nt
Cc1ccc2nc3n(c(=O)c2c1)-c1ccc(Cl)cc1C(=O)NC3CC(C)C (configuration not stated) | 349.3 | nt | nt | nt | nt | nt
COc1cc(OC)cc(-c2c(C#Cc3ccsc3)c3cc(-c4ccc5c(c4)OCO5)ccc3n2C)c1 | i | 5.1 | 96.8 | i | nt | nt
CCOC(=O)C1CCC(CN(Cc2ccccc2C)S(=O)(=O)c2ccc([N+](=O)[O-])cc2)CC1 (configuration not stated) | 590.8 | -9.4 | nt | + | nt | nt
COc1ccc2cc(CN(Cc3ccco3)Cc3nnnn3C3CCCCC3)c(=O)[nH]c2c1 | 191.4 | -11.4 | 100.5 | i | nt | nt
CSc1ncnc2c1ncn2CCCNCCCN1CCCC1=O | nt | nt | 103.8 | + | i | 0.7
CCOC(=O)/C(=N\Nc1ccc(C(C)=O)cc1)c1csc(Nc2ccccc2)n1 | 206.6 | 7.6 | 105.9 | + | i | 0.9
O=C(CSc1nnc(CNC(=O)c2ccco2)o1)Nc1cccc(Cl)c1 | 424.0 | -3.0 | nt | + | i | 0.0
SMILES | T cell HTS | Vif imaging | DSG3 Ab inh | Myeloid diff MLP | Myeloid diff CP1 | GFP autofluor
CCOC(=O)Cc1csc(NC(=O)COc2ccc(C)cc2)n1 | 160.8 | 5.4 | 105.5 | i | nt | nt
CC(NC(=O)/C(C#N)=C/c1ccc(C(=O)O)cc1)c1ccccc1 (configuration not stated) | 258.9 | 1.0 | 104.5 | i | nt | nt
COC(=O)c1sc2ccccc2c1-n1cccc1C(=O)C(=O)Nc1ccccc1 | 211.7 | 6.3 | 113.7 | i | i | 0.0
COc1ccc(C2(SCC(N)C(=O)O)c3ccccc3-c3ccccc32)cc1 (configuration not stated) | nt | -1.3 | 72.2* | i | nt | nt
O=C1c2ccccc2NC(c2ccccc2)N1Cc1ccco1 (configuration not stated) | 282.2 | -0.4 | 99.6 | i | nt | nt
COc1ccc(C(c2nnnn2C2CCCCC2)N2CCN(C/C=C/c3ccccc3)CC2)cc1 (configuration not stated) | nt | 0.0 | nt | i | nt | nt
COc1ccc(S(=O)(=O)NCc2ccc3c(c2)OCO3)cc1C | 377.3 | 1.2 | 98.3 | i | nt | nt
COC(=O)C(C)(C)c1cccnc1C#N | nt | -2.4 | 99.5 | i | i | 0.0
C/C=C/C=C/C(=O)Nc1nccs1 | 315.5 | 5.6 | 99.2 | i | nt | nt
Cc1cc(C)nc(NS(=O)(=O)c2ccc(NC(=O)c3ccco3)cc2)n1 | 277.0 | 7.5 | nt | i | nt | nt
Fc1ccc(-n2nnc(-c3ncc[nH]3)n2)cc1 | 328.4 | nt | nt | nt | nt | nt
Cn1c(Cc2ccccc2)nnc1SCC(=O)Nc1ccccc1N1CCOCC1 | 201.7 | 25.9 | 107.1 | i | i | 0.2
COc1ccc(C(=O)N2CCc3cc(OC)c(OC)cc3C2c2ccc(OC)c(OC)c2)cc1 (configuration not stated) | 175.5 | -3.7 | 107.8 | i | i | 0.0
NC(=S)N/N=C/c1ccc(C23CC4CC(CC(C4)C2)C3)cc1 | 220.6 | nt | nt | nt | nt | nt
O=C1c2ccccc2C(=O)C1Cc1cccc2ccccc12 | 353.5 | 2.7 | i | i | i | 0.0
O=C(N/N=C/c1ccncc1)c1ccc(COc2cccc3cccnc23)cc1 | 883.5 | -1.0 | 93.6 | i | nt | nt
Cc1cccc(Cn2c(NCCO)nc3c2c(=O)n(C)c(=O)n3C)c1 | 229.6 | -6.1 | 101.7 | + | i | 0.5
CNc1cnc(-c2ccccc2OC)cn1 | nt | -3.4 | nt | i | nt | nt
CCOc1ccc(CNC(=O)CCn2c(=O)oc3ccccc32)cc1OC | 402.6 | 5.5 | 96.4 | i | nt | nt
N#CCCN(C(=O)Nc1ccccc1)C1CCCCC1 | nt | 12.0 | 93.7 | i | nt | nt
COC(=O)C1=CN(c2ccc(F)cc2)C(N)=C(C#N)C1c1ccccc1 (configuration not stated) | nt | nt | nt | i | nt | nt
Cc1ccc(/C=C2\CCOC2=O)cc1 | 166.5 | -4.0 | 93.8 | i | nt | nt
CCN(CC)c1ccc(N=C2C(=O)Nc3ccccc32)cc1 | nt | -7.3 | 97.3 | i | i | 3.7*
O=C(O)CCC(=O)Nc1cccc2cccnc12 | i | 13.7 | 99.5 | i | nt | nt
CCS(=O)(=O)c1nc(S(=O)(=O)c2ccc(Cl)cc2)c(N2CCC3(CC2)OCCO3)s1 | 290.4 | -1.4 | 100.2 | i | + | 0.0
